This is an account of results in ChEMBL document CHEMBL3272230, “Hypoglycemic alpha-cycloalkylphenylmehtyl, furanalkyl, and thiophenealkyl lactamimides” (1976).

The structures appear in SMILES notation.

Format in all cases: functional
For experiment [1], the system named is Rattus norvegicus. Nature of the experiment: Hypoglycemic activity in fasted glucose primed Sprague-Dawley rat assessed as plasma glucose level at 12.5 mg/kg administered via oral gavage measured after 2 hrs by glucose-oxidase method relative to control. In a few lines: (§1)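 Young male Sprague-Dawley rats, 105-115 g, fasted overnight. Glucose 1 g/kg given subcutaneously, then test compound immediately by gavage. Blood taken 2 h later and plasma glucose measured by glucose oxidase. Six treated rats per group against six glucose-primed controls given vehicle only by gavage. Result expressed as % reduction versus control; values over 20% significant at p ≤ 0.05.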

Experiment [2] relates to Rattus norvegicus. Nature of the experiment: Hypoglycemic activity in fasted glucose primed Sprague-Dawley rat assessed as plasma glucose level at 25 mg/kg administered via oral gavage measured after 2 hrs by glucose-oxidase method relative to control. In a few lines:
as §1

The test system of experiment [3] is Rattus norvegicus. Nature of the experiment: Hypoglycemic activity in fasted glucose primed Sprague-Dawley rat assessed as plasma glucose level at 100 mg/kg administered via oral gavage measured after 2 hrs by glucose-oxidase method relative to control. The essentials:
as §1

Experiment [4] concerns Rattus norvegicus. Nature of the experiment: Hypoglycemic activity in fasted glucose primed Sprague-Dawley rat assessed as plasma glucose level at 50 mg/kg administered via oral gavage measured after 2 hrs by glucose-oxidase method relative to control. In a few lines: as §1
Experiment [5] has as its system Rattus norvegicus. The experiment in a line: Hypoglycemic activity in fasted glucose primed Sprague-Dawley rat assessed as plasma glucose level at 200 mg/kg administered via oral gavage measured after 2 hrs by glucose-oxidase method relative to control. The essentials:
as §1

For experiment [6], the system named is Rattus norvegicus. Nature of the experiment: Hypoglycemic activity in fasted glucose primed Sprague-Dawley rat assessed as plasma glucose level at 6 mg/kg administered via oral gavage measured after 2 hrs by glucose-oxidase method relative to control.

Regarding `c1ccc(C(/N=C2\CCCCCCN2)c2cccs2)cc1` (stereo unspecified), the inhibition in vivo at 12.5 mg/kg with Rattus norvegicus [1] came out at 29%. In the experiment with Rattus norvegicus [2], the inhibition in vivo at 25 mg/kg was determined as 37%. The inhibition in vivo at 100 mg/kg in the experiment with Rattus norvegicus [3] came to 41%. In addition, in the experiment with Rattus norvegicus [4], the inhibition in vivo at 50 mg/kg is 37%.

Turning to `c1ccc(C(/N=C2\CCCCCN2)c2cccs2)cc1` (stereo unspecified), the inhibition in vivo at 12.5 mg/kg with Rattus norvegicus [1] came to 23%. In the experiment on Rattus norvegicus [2], the inhibition in vivo at 25 mg/kg is 36%. For the same compound, the inhibition in vivo at 100 mg/kg in the experiment with Rattus norvegicus [3] was 50%. In addition, in the experiment with Rattus norvegicus [4], the inhibition in vivo at 50 mg/kg was 46%.

Consider `c1ccc(C(/N=C2\CCCCCN2)C2CCC2)cc1` (stereo unspecified), for which the inhibition in vivo at 12.5 mg/kg in the experiment on Rattus norvegicus [1] amounted to 14%. The inhibition in vivo at 100 mg/kg with Rattus norvegicus [3] was 44%.

With `c1csc(C(/N=C2\CCCCCCN2)C2CC2)c1` (stereo unspecified), in the experiment with Rattus norvegicus [1], the inhibition in vivo at 12.5 mg/kg worked out at 17%. The inhibition in vivo at 100 mg/kg in the experiment with Rattus norvegicus [3] was determined as 50%.

For the compound `CCC(Cc1cccs1)/N=C1\CCCCCCN1` (stereo unspecified), in the experiment with Rattus norvegicus [3], the inhibition in vivo at 100 mg/kg was determined as 44%.

In the case of `C=CCC(Cc1cccs1)/N=C1\CCCCCN1` (stereo unspecified), the inhibition in vivo at 12.5 mg/kg in the experiment with Rattus norvegicus [1] was 14%. The inhibition in vivo at 100 mg/kg in the experiment with Rattus norvegicus [3] came to 65%. The inhibition in vivo at 50 mg/kg in the experiment with Rattus norvegicus [4] was determined as 49%.

Regarding `c1coc(C/N=C2\CCCCCN2)c1`, the inhibition in vivo at 200 mg/kg in the experiment with Rattus norvegicus [5] was found to be 0%. In the experiment with Rattus norvegicus [3], the inhibition in vivo at 100 mg/kg was 0%.

Turning to `CCC(Cc1cccs1)/N=C1\CCCN1` (stereo unspecified), in the experiment with Rattus norvegicus [3], the inhibition in vivo at 100 mg/kg was 35%.

For the compound `c1ccc(C(/N=C2\CCCCCN2)C2CC2)cc1` (stereo unspecified), in the experiment on Rattus norvegicus [1], the inhibition in vivo at 12.5 mg/kg came out at 5%. Moreover, the inhibition in vivo at 25 mg/kg in the experiment on Rattus norvegicus [2] is 18%. In addition, in the experiment with Rattus norvegicus [3], the inhibition in vivo at 100 mg/kg amounted to 51%. Also, the inhibition in vivo at 50 mg/kg with Rattus norvegicus [4] came out at 41%.

For `COc1ccc(C(/N=C2\CCC(C(C)(C)C)CCN2)C2CC2)cc1` (stereo unspecified), the inhibition in vivo at 100 mg/kg in the experiment on Rattus norvegicus [3] was 17%.

Turning to `CCC(Cc1cccs1)/N=C1\CCCCN1` (stereo unspecified), the inhibition in vivo at 12.5 mg/kg in the experiment with Rattus norvegicus [1] is 9%. For the same compound, the inhibition in vivo at 100 mg/kg in the experiment with Rattus norvegicus [3] amounted to 42%.

With `c1csc(C(/N=C2\CCCCCN2)C2CC2)c1` (stereo unspecified), the inhibition in vivo at 12.5 mg/kg with Rattus norvegicus [1] came to 33%. Also, the inhibition in vivo at 100 mg/kg in the experiment on Rattus norvegicus [3] amounted to 44%.

For `c1ccc(C(/N=C2\CCCCCN2)c2ccco2)cc1` (stereo unspecified), the inhibition in vivo at 12.5 mg/kg with Rattus norvegicus [1] is 5%. In the experiment on Rattus norvegicus [2], the inhibition in vivo at 25 mg/kg turned out to be 34%. Moreover, the inhibition in vivo at 100 mg/kg in the experiment on Rattus norvegicus [3] was determined as 52%. Besides, in the experiment with Rattus norvegicus [4], the inhibition in vivo at 50 mg/kg worked out at 37%.

Take `Cc1ccc(C(/N=C2\CCCCCN2)C2CC2)c(C)c1` (stereo unspecified): the inhibition in vivo at 12.5 mg/kg in the experiment on Rattus norvegicus [1] amounted to 14%. In addition, the inhibition in vivo at 25 mg/kg in the experiment with Rattus norvegicus [2] came to 29%. The inhibition in vivo at 100 mg/kg in the experiment on Rattus norvegicus [3] came out at 56%. For the same compound, the inhibition in vivo at 50 mg/kg in the experiment on Rattus norvegicus [4] turned out to be 43%.

Take `c1ccc(C(/N=C2\CCCCN2)c2ccco2)cc1` (stereo unspecified): the inhibition in vivo at 12.5 mg/kg with Rattus norvegicus [1] came to 13%. Moreover, in the experiment on Rattus norvegicus [2], the inhibition in vivo at 25 mg/kg turned out to be 10%. Further, in the experiment with Rattus norvegicus [3], the inhibition in vivo at 100 mg/kg amounted to 27%. Moreover, the inhibition in vivo at 50 mg/kg in the experiment on Rattus norvegicus [4] came out at 28%.

For the compound `CC(/N=C1\CCCCCN1)C(C)c1cccs1` (stereo unspecified), the inhibition in vivo at 12.5 mg/kg in the experiment on Rattus norvegicus [1] was 0%. For the same compound, in the experiment on Rattus norvegicus [3], the inhibition in vivo at 100 mg/kg came to 46%.

Turning to `CC(Cc1cccs1)/N=C1\CCCCCN1` (stereo unspecified), in the experiment on Rattus norvegicus [1], the inhibition in vivo at 12.5 mg/kg is 0%. For the same compound, in the experiment with Rattus norvegicus [3], the inhibition in vivo at 100 mg/kg was 41%.

As to `CCC(Cc1cccs1)/N=C1\CCC(C(C)(C)C)CCN1` (stereo unspecified), the inhibition in vivo at 100 mg/kg with Rattus norvegicus [3] is 32%.

Consider `CCC(Cc1cccs1)/N=C1\CCCCCCCN1` (stereo unspecified), for which the inhibition in vivo at 12.5 mg/kg in the experiment on Rattus norvegicus [1] turned out to be 31%. Besides, in the experiment with Rattus norvegicus [3], the inhibition in vivo at 100 mg/kg is 68%.

Turning to `COc1ccc(C(/N=C2\CCCCCN2)C2CC2)cc1` (stereo unspecified), the inhibition in vivo at 12.5 mg/kg in the experiment on Rattus norvegicus [1] is 1%. The inhibition in vivo at 100 mg/kg in the experiment with Rattus norvegicus [3] amounted to 40%.

As for `c1ccc(C(/N=C2\CCCCCN2)C2CCCCC2)cc1` (stereo unspecified), the inhibition in vivo at 100 mg/kg in the experiment with Rattus norvegicus [3] came to 0%.

Regarding `c1ccc(C(/N=C2\CCCCN2)c2cccs2)cc1` (stereo unspecified), the inhibition in vivo at 12.5 mg/kg in the experiment on Rattus norvegicus [1] is 13%. Moreover, the inhibition in vivo at 25 mg/kg in the experiment with Rattus norvegicus [2] was 31%. Also, the inhibition in vivo at 100 mg/kg in the experiment with Rattus norvegicus [3] was determined as 32%.

Take `c1ccc(C(/N=C2\CCCCN2)C2CC2)cc1` (stereo unspecified): the inhibition in vivo at 12.5 mg/kg in the experiment on Rattus norvegicus [1] was 1%. The inhibition in vivo at 25 mg/kg in the experiment with Rattus norvegicus [2] turned out to be 23%. For the same compound, the inhibition in vivo at 100 mg/kg in the experiment on Rattus norvegicus [3] worked out at 36%. Besides, in the experiment with Rattus norvegicus [4], the inhibition in vivo at 50 mg/kg turned out to be 33%.

With `c1ccc(C(/N=C2\CCCCCN2)C2CCCCCC2)cc1` (stereo unspecified), the inhibition in vivo at 100 mg/kg in the experiment with Rattus norvegicus [3] was found to be 6%.

For `c1ccc(C(/N=C2\CCCCN2)c2ccccc2)cc1`, in the experiment on Rattus norvegicus [1], the inhibition in vivo at 12.5 mg/kg amounted to 41%. For the same compound, the inhibition in vivo at 25 mg/kg with Rattus norvegicus [2] amounted to 42%. Besides, the inhibition in vivo at 100 mg/kg in the experiment on Rattus norvegicus [3] turned out to be 46%. In the experiment with Rattus norvegicus [4], the inhibition in vivo at 50 mg/kg amounted to 52%. For the same compound, the inhibition in vivo at 6 mg/kg in the experiment with Rattus norvegicus [6] was 12%.

With `c1ccc(C(/N=C2\CCCCCCN2)C2CC2)cc1` (stereo unspecified), the inhibition in vivo at 12.5 mg/kg with Rattus norvegicus [1] was found to be 0%. In addition, in the experiment on Rattus norvegicus [2], the inhibition in vivo at 25 mg/kg came out at 26%. For the same compound, the inhibition in vivo at 100 mg/kg in the experiment on Rattus norvegicus [3] stood at 58%. The inhibition in vivo at 50 mg/kg in the experiment with Rattus norvegicus [4] worked out at 46%.

`CCCCNC(=O)NS(=O)(=O)c1ccc(C)cc1` [TOLBUTAMIDE]: the inhibition in vivo at 12.5 mg/kg in the experiment on Rattus norvegicus [1] was 16%. Further, in the experiment on Rattus norvegicus [2], the inhibition in vivo at 25 mg/kg was 29%. The inhibition in vivo at 100 mg/kg in the experiment with Rattus norvegicus [3] was found to be 41%. For the same compound, the inhibition in vivo at 50 mg/kg with Rattus norvegicus [4] came to 43%.

For `C1CCN/C(=N/[C@@H]2CCC[C@@H]2C2CCCCC2)CC1`, in the experiment with Rattus norvegicus [1], the inhibition in vivo at 12.5 mg/kg is 33%. The inhibition in vivo at 25 mg/kg in the experiment with Rattus norvegicus [2] was found to be 42%. In addition, in the experiment on Rattus norvegicus [3], the inhibition in vivo at 100 mg/kg worked out at 53%. Further, the inhibition in vivo at 50 mg/kg in the experiment on Rattus norvegicus [4] came to 49%. Further, the inhibition in vivo at 6 mg/kg in the experiment with Rattus norvegicus [6] amounted to 13%.

Take `c1ccc(C(/N=C2\CCCCCCCCCCCN2)c2cccs2)cc1` (stereo unspecified): in the experiment on Rattus norvegicus [3], the inhibition in vivo at 100 mg/kg was determined as 4%.

Regarding `c1ccc2c(C(/N=C3\CCCCCN3)C3CC3)cccc2c1` (stereo unspecified), the inhibition in vivo at 100 mg/kg in the experiment with Rattus norvegicus [3] turned out to be 21%.

In the case of `CCC(Cc1cccs1)/N=C1\CCCCCN1` (stereo unspecified), the inhibition in vivo at 12.5 mg/kg with Rattus norvegicus [1] was found to be 10%. Besides, the inhibition in vivo at 100 mg/kg in the experiment on Rattus norvegicus [3] worked out at 54%.

For `c1csc(C(/N=C2\CCCCN2)C2CC2)c1` (stereo unspecified), the inhibition in vivo at 100 mg/kg in the experiment with Rattus norvegicus [3] turned out to be 28%.

Turning to `Cc1ccc(C(/N=C2\CCCCCCCN2)C2CC2)c(C)c1` (stereo unspecified), the inhibition in vivo at 12.5 mg/kg with Rattus norvegicus [1] turned out to be 17%. Besides, the inhibition in vivo at 25 mg/kg with Rattus norvegicus [2] amounted to 37%. For the same compound, the inhibition in vivo at 100 mg/kg in the experiment with Rattus norvegicus [3] stood at 61%. Further, the inhibition in vivo at 50 mg/kg with Rattus norvegicus [4] stood at 47%.

Consider `c1ccc(C(/N=C2\CCCCCN2)C2CCCC2)cc1` (stereo unspecified), for which the inhibition in vivo at 12.5 mg/kg with Rattus norvegicus [1] turned out to be 12%. Further, the inhibition in vivo at 100 mg/kg in the experiment on Rattus norvegicus [3] is 46%.

Turning to `c1ccc(C(/N=C2\CCCCCCN2)c2ccco2)cc1` (stereo unspecified), the inhibition in vivo at 12.5 mg/kg in the experiment with Rattus norvegicus [1] is 22%. The inhibition in vivo at 25 mg/kg with Rattus norvegicus [2] turned out to be 29%. Further, the inhibition in vivo at 100 mg/kg with Rattus norvegicus [3] turned out to be 61%. Besides, the inhibition in vivo at 50 mg/kg in the experiment with Rattus norvegicus [4] worked out at 42%.

What is called inhibition in vivo is the share of the control response that was lost under treatment.
